SMILES strings stand for the structures.

The nature of the test: Inhibition of mitochondrial glycerol 3-phosphate acyltransferase by liquid scintillation counting. A digest of the protocol:
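Mitochondrial GPAT preparation added to start reaction in mixture of 14C-labelled glycerol 3-phosphate and palmitoyl-CoA with a range of inhibitor concentrations; acylation quantified by scintillation counting. Triplicate points; IC50 taken as inhibitor level giving 50% of activity seen with DMSO vehicle alone.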
In general, IC50 refers to the concentration that gives 50% inhibition. A lower IC50 goes with higher potency. `CCCCCCCCCS(=O)(=O)NCc1ccc(C(=O)O)cc1` had an IC50 of 129 µM.

In turn, `O=C(O)c1ccc(NS(=O)(=O)Cc2ccccc2)cc1` showed an IC50 of 221 µM.

As for `CS(=O)(=O)Nc1ccccc1C(=O)O`, the IC50 worked out at 132 µM.

`CCCCCS(=O)(=O)NCc1ccc(C(=O)O)cc1` registered an IC50 of 252 µM.

For the compound `CCCCCCCCCS(=O)(=O)Nc1cccc(C(=O)O)c1`, the IC50 was determined as 73.9 µM.

`O=C(O)c1cccc(NS(=O)(=O)Cc2ccccc2)c1` came in with an IC50 of 178 µM.

Turning to `O=C(O)c1cccc(NS(=O)(=O)c2ccc(Cl)cc2)c1`, half-maximal inhibition (IC50) required 75.7 µM.

For the compound `CCCCCS(=O)(=O)Nc1cccc(CP(=O)(O)O)c1`, it took 141 µM to reach half-maximal inhibition (IC50).

For the compound `CCCCCS(=O)(=O)Nc1ccccc1CP(=O)(O)O`, 129 µM corresponded to half-maximal inhibition (IC50).

`CCCCCCCCCS(=O)(=O)Nc1ccccc1CP(=O)(O)O` returned an IC50 of 81.1 µM.

`CCCCCCCCS(=O)(=O)Nc1cccc(P(=O)(O)O)c1`: the IC50 is 72.4 µM.

`CCCCCCCCCCCCCCCCS(=O)(=O)Nc1ccccc1C(=O)O` displayed an IC50 of 18.3 µM.

Turning to `CCCCCCCCCS(=O)(=O)Nc1ccccc1C(=O)O`, the IC50 worked out at 24.7 µM.

As for `O=C(O)c1cccc(NS(=O)(=O)c2ccccc2)c1`, the IC50 was determined as 138 µM.

As to `CCCCCS(=O)(=O)Nc1ccc(CP(=O)(O)O)cc1`, the IC50 worked out at 148 µM.

The compound `CCCCCCCCS(=O)(=O)Nc1ccccc1P(=O)(O)O` showed an IC50 of 73.6 µM.

`CCCCCCCCCS(=O)(=O)Nc1cccc(CP(=O)(O)O)c1` came in with an IC50 of 62.8 µM.

As to `O=C(O)c1ccccc1NS(=O)(=O)c1ccccc1`, the midpoint of inhibition, the IC50, lay at 146 µM.

Compound `CCCCCCCCCS(=O)(=O)NCc1cccc(C(=O)O)c1` displayed an IC50 of 83.5 µM.

With `O=C(O)c1ccccc1NS(=O)(=O)c1ccc(Cl)cc1`, the IC50 came to 107 µM.

Turning to `CCCCCCCCS(=O)(=O)Nc1ccc(O)cc1C(=O)O`, the IC50 is 116 µM.

For `O=C(O)c1ccc(NS(=O)(=O)c2ccc(Cl)cc2)cc1`, the IC50 worked out at 108 µM.

Take `CCCCCCCCCCCCCCS(=O)(=O)Nc1ccccc1C(=O)O`: the IC50 is 17.4 µM.

`CCCCCS(=O)(=O)NCc1ccccc1C(=O)O` came in with an IC50 of 217 µM.

On to `CCCCCCCCCS(=O)(=O)Nc1ccc(Cl)cc1C(=O)O`, for which the IC50 stood at 31.8 µM.

`O=C(O)c1ccccc1NS(=O)(=O)Cc1ccccc1` registered an IC50 of 140 µM.

With `CCCCCCCCCS(=O)(=O)NCc1ccccc1C(=O)O`, the midpoint of inhibition, the IC50, lay at 66.5 µM.

`CCCCCCCCCS(=O)(=O)Nc1ccc(CP(=O)(O)O)cc1` returned an IC50 of 81.3 µM.

Take `CCCCCCCCS(=O)(=O)Nc1ccc(F)cc1C(=O)O`: inhibition was half-maximal at 89 µM (IC50).

`CCCCCCCCCS(=O)(=O)Nc1ccc(C(=O)O)cc1`: 88.9 µM corresponded to half-maximal inhibition (IC50).

As to `O=C(O)c1ccc(NS(=O)(=O)CCc2ccccc2)cc1`, the IC50 came to 206 µM.

`O=C(O)c1ccccc1NS(=O)(=O)CCc1ccccc1` yielded an IC50 of 152 µM.

With `CCCCCCCCS(=O)(=O)Nc1ccc(P(=O)(O)O)cc1`, the IC50 worked out at 95.3 µM.

Take `O=C(O)c1ccc(NS(=O)(=O)c2ccccc2)cc1`: the IC50 is 151 µM.

`CCCCCS(=O)(=O)NCc1cccc(C(=O)O)c1`: half-maximal inhibition (IC50) required 310 µM.

In the case of `O=C(O)c1cccc(NS(=O)(=O)CCc2ccccc2)c1`, the IC50 was 164 µM.

The values are drawn from ChEMBL document CHEMBL1138497, “Design and synthesis of small molecule glycerol 3-phosphate acyltransferase inhibitors” (J Med Chem, 2009).
